Experimental data published in ChEMBL document CHEMBL1131590, “Muscarinic agonists with antipsychotic-like activity: structure-activity relationships of 1,2,5-thiadiazole analogues with functional dopamine antagonist activity” (J Med Chem, 1998).
Calls of active or inactive are those of the source. The rule behind the calls is not given here.

Assays:
[1] = tested on: Rattus norvegicus; test: Inhibition of conditioned avoidance response in rat following s.c. administration.; assay type: functional; conditions: sc
In short: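 Rats were tested sc over a full dose range in the conditioned avoidance model, six rats per point, up to 50 trials per session. ED50 is the dose giving 50% of the drug's maximal effect on avoidance responding.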

[2] = tested on: Mus musculus; test: Inhibition of apomorphine-induced climbing following s.c. administration in mice.; assay type: functional; conditions: sc
In short: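 Male Bom:NMRI mice, n=10 per group, received saline or drug sc 50 min before the trial and apomorphine 2 mg/kg sc 20 min before it. Each mouse was placed alone in a cylindrical wire cage, and climbing time over a 60-s trial was recorded automatically. ED50 and 95% confidence limits came from logistic nonlinear regression over 3-4 doses.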

[3] = In vitro inhibition of [3H]Oxo-Mas binding to M2 and M4 receptors in rat brain homogenate.
[4] = tested on: Mus musculus; test: Salivation after subcutaneous administration in mice; assay type: functional; conditions: sc
In short: (§1)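 Mice received saline or drug sc. Side effects were scored 30 min after injection on a three-grade scale and expressed as percent of the maximum possible score. ED50 was obtained by graphic interpolation of the dose-response curve.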

[5] = tested on: Mus musculus; test: Tremor after subcutaneous administration in mice was determined; assay type: functional; conditions: sc; in short: as §1
[6] = tested on: Rattus norvegicus; test: Conditioned avoidance responding in rat after subcutaneous administration (3 mg/kg); expressed as avoidance response/response failure; assay type: functional
In short: (§2)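 Single-dose screen in rats, given sc at the dose listed in each line. Each session typically ran 50 trials. Percent avoidance responses and percent response failures were recorded.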

[7] = tested on: Rattus norvegicus; test: Conditioned avoidance responding in rat after subcutaneous administration (1 mg/kg); expressed as avoidance response/response failure; assay type: functional; in short: as §2
[8] = tested on: Rattus norvegicus; test: Conditioned avoidance responding in rat after subcutaneous administration (0.3 mg/kg); expressed as avoidance response/response failure; 3/41; assay type: functional, organism-based
[9] = tested on: Rattus norvegicus; test: Conditioned avoidance responding in rat after subcutaneous administration (1 mg/kg); expressed as avoidance response/response failure; 18/21; assay type: functional, organism-based
[10] = tested on: Rattus norvegicus; test: Conditioned avoidance responding in rat after subcutaneous administration (0.3 mg/kg); expressed as avoidance response/response failure; 16/1; assay type: functional, organism-based; in short: as §2
[11] = tested on: Rattus norvegicus; test: Conditioned avoidance responding in rat after subcutaneous administration (0.3 mg/kg); expressed as avoidance response/response failure; 9/55; assay type: functional, organism-based
[12] = tested on: Rattus norvegicus; test: Conditioned avoidance responding in rat after subcutaneous administration (3 mg/kg); expressed as avoidance response/response failure; 48/20; assay type: functional, organism-based; in short: as §2
[13] = tested on: Rattus norvegicus; test: Conditioned avoidance responding in rat after subcutaneous administration (0.3 mg/kg); expressed as avoidance response/response failure; 24/63; assay type: functional, organism-based; in short: as §2
[14] = In vitro inhibition of [3H]Oxo-Mas binding to M2 and M4 receptors in rat brain homogenate.; remark: listed apart in the source
[15] = tested on: Rattus norvegicus; test: Conditioned avoidance responding in rat after subcutaneous administration (0.3 mg/kg); expressed as avoidance response/response failure; 29/19; assay type: functional, organism-based

**Q.** Which ED50 [1] does the source give for `CCSc1nsnc1C1CN2CCC[C@H]1C2` (some centres not stated) here?
**A.** 0.045 mg/kg

**Q.** And the ED50 [2]?
**A.** 0.047 mg/kg

**Q.** And the IC50 [3]?
**A.** 1.3 nM

**Q.** Which ED50 [1] does the source give for `CCCSc1nsnc1[C@@H]1CN2CCC[C@H]1C2` here?
**A.** 0.03 mg/kg

**Q.** And the ED50 [2]?
**A.** 0.17 mg/kg

**Q.** And the ED50 [4]?
**A.** > 3 mg/kg

**Q.** What about the IC50 [3] of the same compound?
**A.** 0.65 nM

**Q.** And the ED50 [5]?
**A.** 1.3 mg/kg

**Q.** What about the Activity [6] of the same compound?
**A.** 39%

**Q.** With `CCCCSc1nsnc1C1CN2CC[C@H]1C2` (some centres not stated) as the compound, how does the ED50 [1] read?
**A.** < 1 mg/kg

**Q.** And the IC50 [3]?
**A.** 1.3 nM

**Q.** What about the Activity [6] of the same compound?
**A.** 0%

**Q.** With `CCCCSc1nsnc1C1CN2CCC[C@H]1C2` (some centres not stated) as the compound, how does the ED50 [1] read?
**A.** 0.007 mg/kg

**Q.** And the Activity [7]?
**A.** 32%

**Q.** And the ED50 [2]?
**A.** 0.045 mg/kg

**Q.** And the IC50 [3]?
**A.** 0.47 nM

**Q.** With `CCCCSc1nsnc1C1CN2CCC1CC2` (configuration not stated) [VEDACLIDINE] as the compound, how does the ED50 [1] read?
**A.** 0.1 mg/kg

**Q.** And the IC50 [3]?
**A.** 2.2 nM

**Q.** And the Activity [6]?
**A.** 18%

**Q.** For `CCCSc1nsnc1[C@H]1CN2CCC[C@@H]1C2`, which ED50 [1] is on record?
**A.** 0.013 mg/kg

**Q.** What about the ED50 [2] of the same compound?
**A.** 0.021 mg/kg

**Q.** And the ED50 [4]?
**A.** > 3 mg/kg

**Q.** What about the IC50 [3] of the same compound?
**A.** 0.64 nM

**Q.** What about the ED50 [5] of the same compound?
**A.** 2.2 mg/kg

**Q.** What about the Activity [6] of the same compound?
**A.** 31%

**Q.** Which ED50 [1] does the source give for `CCCCCSc1nsnc1C1CN2CCC[C@H]1C2` (some centres not stated) here?
**A.** 0.065 mg/kg

**Q.** And the ED50 [2]?
**A.** 0.054 mg/kg

**Q.** And the IC50 [3]?
**A.** 2.5 nM

**Q.** What about the Activity [8] of the same compound?
**A.** inactive

**Q.** What does the source list for `CCCCSc1nsnc1[C@@H]1CN2CCC[C@H]1C2`?
**A.** ED50 [1]: 0.018 mg/kg; Activity [7]: 8%; ED50 [2]: 0.026 mg/kg; ED50 [4]: > 3 mg/kg; IC50 [3]: 0.53 nM; ED50 [5]: > 3 mg/kg

**Q.** Which results are given for `CC[C@@H]1C(=O)OC[C@@H]1Cc1cncn1C` [PILOCARPINE]?
**A.** ED50 [1]: 4.5 mg/kg; ED50 [2]: 3.87 mg/kg; ED50 [4]: 4 mg/kg; Activity [9]: Weak activity; IC50 [3]: 67 nM; ED50 [5]: > 10 mg/kg

**Q.** Which ED50 [1] does the source give for `CCCCSc1nsnc1[C@H]1CN2CCC[C@@H]1C2` here?
**A.** 0.017 mg/kg

**Q.** And the Activity [10]?
**A.** Active

**Q.** And the ED50 [2]?
**A.** 0.012 mg/kg

**Q.** What about the ED50 [4] of the same compound?
**A.** > 0.3 mg/kg

**Q.** And the IC50 [3]?
**A.** 0.5 nM

**Q.** And the ED50 [5]?
**A.** > 0.3 mg/kg

**Q.** With `O=C(CCCN1CCC(O)(c2ccc(Cl)cc2)CC1)c1ccc(F)cc1` [HALOPERIDOL] as the compound, how does the ED50 [1] read?
**A.** 0.11 mg/kg

**Q.** What about the ED50 [2] of the same compound?
**A.** 0.08 mg/kg

**Q.** What about the Activity [11] of the same compound?
**A.** inactive

**Q.** What does the source list for `CCCCSc1nsnc1[C@H]1CN2CCC[C@H]1C2`?
**A.** ED50 [1]: > 3 mg/kg; ED50 [2]: > 1 mg/kg; ED50 [4]: > 1 mg/kg; IC50 [3]: 2.3 nM; ED50 [5]: > 1 mg/kg; Activity [12]: Weak activity

**Q.** What does the source list for `CCCSc1nsnc1C1CN2CCC[C@H]1C2` (some centres not stated)?
**A.** ED50 [1]: 0.056 mg/kg; Activity [7]: 41%; ED50 [2]: 0.056 mg/kg; IC50 [3]: 1.4 nM

**Q.** Which results are given for `CCCCSc1nsnc1[C@@H]1CN2CCC[C@@H]1C2`?
**A.** ED50 [1]: > 3 mg/kg; IC50 [3]: 9.9 nM; Activity [6]: 86%

**Q.** Which results are given for `CSc1nsnc1C1CN2CCC[C@H]1C2` (some centres not stated)?
**A.** ED50 [1]: 0.14 mg/kg; ED50 [2]: 0.2 mg/kg; IC50 [3]: 2.9 nM

**Q.** Which ED50 [1] does the source give for `CCCCSc1nsnc1C1CN2CCC[C@@H]1C2` (some centres not stated) here?
**A.** > 3 mg/kg

**Q.** And the IC50 [3]?
**A.** 6.1 nM

**Q.** What about the Activity [6] of the same compound?
**A.** 97%

**Q.** With `CCCCSc1nsnc1C1CN2CC[C@@H]1C2` (some centres not stated) as the compound, how does the ED50 [1] read?
**A.** > 1 mg/kg

**Q.** What about the IC50 [3] of the same compound?
**A.** 4.2 nM

**Q.** What about the Activity [6] of the same compound?
**A.** 100%

**Q.** Which results are given for `CCCSc1nsnc1[C@H]1CN2CCC[C@H]1C2`?
**A.** ED50 [1]: > 3 mg/kg; ED50 [2]: 2.21 mg/kg; ED50 [4]: > 30 mg/kg; IC50 [3]: 3.6 nM; ED50 [5]: > 30 mg/kg; Activity [6]: 86%

**Q.** What does the source list for `O=C1CCCN1CC#CCN1CCCC1` [OXOTREMORINE]?
**A.** ED50 [1]: 0.3 mg/kg; ED50 [2]: 0.09 mg/kg; Activity [13]: inactive; ED50 [4]: 0.2 mg/kg; IC50 [3]: 5 nM; ED50 [5]: 0.24 mg/kg

**Q.** Which ED50 [1] does the source give for `CCCSc1nsnc1[C@@H]1CN2CCC[C@@H]1C2` here?
**A.** > 3 mg/kg

**Q.** And the ED50 [2]?
**A.** 2.2 mg/kg

**Q.** And the ED50 [4]?
**A.** > 30 mg/kg

**Q.** And the IC50 [3]?
**A.** 13.3 nM

**Q.** What about the ED50 [5] of the same compound?
**A.** > 30 mg/kg

**Q.** What about the Activity [6] of the same compound?
**A.** 51%

**Q.** Which ED50 [1] does the source give for `CCCCSc1nsnc1C1=CCCN(C)C1` here?
**A.** 2.8 mg/kg

**Q.** What about the IC50 [14] of the same compound?
**A.** 1.3 nM

**Q.** And the Activity [6]?
**A.** 57%

**Q.** With `CCCCCCSc1nsnc1C1CN2CCC[C@H]1C2` (some centres not stated) as the compound, how does the ED50 [1] read?
**A.** 0.1 mg/kg

**Q.** And the ED50 [2]?
**A.** 0.06 mg/kg

**Q.** What about the Activity [15] of the same compound?
**A.** Weak activity

**Q.** What about the IC50 [3] of the same compound?
**A.** 3.3 nM
